Our source for the Ki and inhibition values is ChEMBL document CHEMBL2311331, “Selective and potent adenosine A3 receptor antagonists by methoxyaryl substitution on the N-(2,6-diarylpyrimidin-4-yl)acetamide scaffold” (Eur J Med Chem, 2013).

Test [1] deals with T1, Adenosine receptor A3 (Homo sapiens, UniProt P0DMS8).
T1 sequence (P0DMS8 whole entry): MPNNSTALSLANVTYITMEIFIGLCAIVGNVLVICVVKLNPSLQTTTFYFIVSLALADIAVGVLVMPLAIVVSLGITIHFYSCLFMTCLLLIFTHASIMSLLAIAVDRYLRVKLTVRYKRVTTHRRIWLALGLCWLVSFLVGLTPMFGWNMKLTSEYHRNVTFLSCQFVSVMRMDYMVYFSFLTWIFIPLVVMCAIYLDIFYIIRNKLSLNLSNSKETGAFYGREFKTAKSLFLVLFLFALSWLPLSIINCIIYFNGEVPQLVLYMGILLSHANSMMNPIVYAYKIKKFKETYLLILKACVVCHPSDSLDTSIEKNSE
The test can be described thus: Displacement of [3H]NECA from human adenosine A3 receptor expressed in human HeLa cells. It counts as cell-based. (Displacement assays read how much labelled ligand stays bound in the presence of the test substance.)

Test [2] addresses T2, Adenosine receptor A2b (Homo sapiens) (UniProt P29275).
T2 sequence (whole entry): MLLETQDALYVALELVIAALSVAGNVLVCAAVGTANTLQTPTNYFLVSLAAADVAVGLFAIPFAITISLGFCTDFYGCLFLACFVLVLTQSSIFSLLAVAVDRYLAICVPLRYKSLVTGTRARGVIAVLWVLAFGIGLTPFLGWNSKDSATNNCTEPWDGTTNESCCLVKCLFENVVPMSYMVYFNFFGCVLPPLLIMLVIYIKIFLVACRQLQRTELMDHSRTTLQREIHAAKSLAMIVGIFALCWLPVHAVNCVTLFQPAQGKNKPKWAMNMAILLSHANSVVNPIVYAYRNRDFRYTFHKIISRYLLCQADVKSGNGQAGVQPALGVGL
The test can be described thus: Displacement of [3H]DPCPX from human adenosine A2B receptor expressed in HEK-293 cells at 1 uM. It counts as cell-based. The note with it: HEK293. The procedure, abridged:
(§1)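 Specific radioligand binding measured in the presence of a single test concentration, 1 µM, at each receptor/cell system (A1 CHO with [3H]DPCPX; A2A HeLa with triazolotriazine phenol tracer; A2B HEK-293 with [3H]DPCPX; A3 HeLa with [3H]NECA). Reported as percent displacement of specific binding, n = 2.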

Test [3] addresses T3, Adenosine receptor A2a (Homo sapiens, UniProt P29274). The test can be described thus: Displacement of [3H]4-(2-[7-Amino-2-(2-furyl) [1,2,4]triazolo[2,3-alpha] [1,3,5]triazin-5-ylamino]ethyl)phenol from human adenosine A2A receptor expressed in human HeLa cells at 1 uM. It counts as cell-based. The method, boiled down:
as §1

Test [4] concerns the target T4, Adenosine receptor A1 (Homo sapiens) (UniProt P30542).
T4 sequence (whole entry): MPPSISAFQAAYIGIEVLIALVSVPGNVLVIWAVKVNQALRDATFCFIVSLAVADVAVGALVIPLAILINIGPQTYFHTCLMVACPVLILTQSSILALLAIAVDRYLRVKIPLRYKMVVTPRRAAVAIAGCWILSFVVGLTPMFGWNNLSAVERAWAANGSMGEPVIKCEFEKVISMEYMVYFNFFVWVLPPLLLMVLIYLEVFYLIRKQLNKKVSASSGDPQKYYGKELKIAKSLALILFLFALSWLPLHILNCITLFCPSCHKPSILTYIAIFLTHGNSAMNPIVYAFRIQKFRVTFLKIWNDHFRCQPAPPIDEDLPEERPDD
The test can be described thus: Displacement of [3H]DPCPX from human adenosine A1 receptor expressed in CHO cells at 1 uM. It counts as cell-based. The method, boiled down:
as §1

In test [5] the target is T5, Adenosine receptor A1 (Homo sapiens, UniProt P30542).
T5 sequence (P30542 whole entry): T4 sequence (whole entry)
The test can be described thus: Displacement of [3H]DPCPX from human adenosine A1 receptor expressed in CHO cells. Type of test: cell-based.

The target in test [6] is T6, Adenosine receptor A2b (Homo sapiens, UniProt P29275).
T6 sequence (P29275 whole entry): T2 sequence (whole entry)
The test can be described thus: Displacement of [3H]DPCPX from human adenosine A2B receptor expressed in HEK-293 cells. It counts as cell-based, HEK293.

Test [7] has as its target T3, Adenosine receptor A2a. The test can be described thus: Displacement of [3H]4-(2-[7-Amino-2-(2-furyl) [1,2,4]triazolo[2,3-alpha] [1,3,5]triazin-5-ylamino]ethyl)phenol from human adenosine A2A receptor expressed in human HeLa cells. It counts as cell-based.
Test [8] deals with T7, Adenosine receptor A3 (Homo sapiens) (UniProt P0DMS8).
T7 sequence (whole entry): T1 sequence (P0DMS8 whole entry)
The test can be described thus: Displacement of [3H]NECA from human adenosine A3 receptor expressed in human HeLa cells at 1 uM. Type of test: cell-based. The method, boiled down:
as §1

The structures appear in SMILES notation.

T3 sequence (P29274 whole entry): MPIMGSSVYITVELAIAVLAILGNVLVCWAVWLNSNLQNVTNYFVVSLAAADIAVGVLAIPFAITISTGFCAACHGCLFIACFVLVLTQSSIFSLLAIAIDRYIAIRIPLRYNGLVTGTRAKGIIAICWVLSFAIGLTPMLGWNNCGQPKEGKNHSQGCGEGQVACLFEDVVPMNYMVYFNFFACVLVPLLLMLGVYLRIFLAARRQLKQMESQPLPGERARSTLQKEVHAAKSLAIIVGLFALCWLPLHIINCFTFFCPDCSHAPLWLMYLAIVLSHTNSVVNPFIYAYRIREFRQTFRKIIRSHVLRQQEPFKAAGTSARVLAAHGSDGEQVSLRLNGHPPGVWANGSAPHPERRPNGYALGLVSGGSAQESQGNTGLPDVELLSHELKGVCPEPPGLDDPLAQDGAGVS

One may read the Ki as a dissociation constant, usually derived from enzyme kinetics or from competition with a known ligand. A higher Ki goes with a looser hold on the target. In general, inhibition refers to the percentage by which the read-out fell short of the control. For the compound `COc1ccc(-c2cc(NC(C)=O)nc(-c3ccc(OC)c(OC)c3)n2)cc1OC`, affinity in test [1] was put at a Ki of 0.0052 µM. Besides, the inhibition in test [2] stood at 2%; in test [3], 5%; in test [4], 10%.
The like results for `COc1ccc(/C=C/c2cc(NC(C)=O)nc(/C=C/c3ccc(OC)cc3)n2)cc1` were, in that order, 0.513 µM, 2%, 13% and 16%.
`CC(=O)Nc1cc(-c2ccc3c(c2)OCO3)nc(-c2ccc3c(c2)OCO3)n1` registered an inhibition in test [2] of 6%. Also, in test [5], the Ki was determined as 0.017 µM.
`COc1ccc(OC)c(-c2cc(NC(C)=O)nc(-c3cc(OC)ccc3OC)n2)c1`: in test [1], the Ki stood at 0.0063 µM. Moreover, the inhibition worked out at 1% in test [2], 17% in test [3] and 4% in test [4].
`COc1cc(OC)cc(-c2cc(NC(C)=O)nc(-c3cc(OC)cc(OC)c3)n2)c1` yielded a Ki in test [1] of 0.055 µM. Also, the inhibition is 1% in test [2], 3% in test [3] and 15% in test [4].
Turning to `COc1cccc(-c2cc(NC(C)=O)nc(-c3cccc(OC)c3)n2)c1`, the Ki in test [1] was 0.0028 µM; in test [6], 0.0675 µM; in test [7], 0.0494 µM; in test [5], 0.0226 µM.
As to `COc1ccc(-c2cc(NC(C)=O)nc(-c3ccc(OC)cc3OC)n2)c(OC)c1`, the inhibition in test [2] turned out to be 7%; in test [3], 10%; in test [4], 3%.
Compound `CC(=O)Nc1cc(-c2ccc(OC(F)(F)F)cc2)nc(-c2ccc(OC(F)(F)F)cc2)n1` yielded an inhibition constant Ki in test [1] of 0.389 µM. Besides, the inhibition in test [2] is 4%; in test [3], 1%; in test [4], 8%.
Turning to `COc1ccccc1-c1cc(NC(C)=O)nc(-c2ccccc2OC)n1`, the inhibition in test [2] was 7%; in test [3] it was 15%; in test [4], 4%.
Take `COc1cccc(-c2cc(NC(C)=O)nc(-c3cccc(OC)c3OC)n2)c1OC`: the Ki in test [1] is 0.0424 µM; in test [6] it was 0.494 µM; in test [7], 0.375 µM. The same compound displayed an inhibition in test [4] of 10%.
As to `CC(=O)Nc1cc(-c2ccccc2)nc(-c2ccccc2)n1`, the inhibition in test [2] turned out to be 22%.
As to `COc1cccc(OC)c1-c1cc(NC(C)=O)nc(-c2c(OC)cccc2OC)n1`, the inhibition is 4% in test [8], 3% in test [2], 1% in test [3] and 4% in test [4].
For `COc1cc(-c2cc(NC(C)=O)nc(-c3cc(OC)c(OC)c(OC)c3)n2)cc(OC)c1OC`, the Ki in test [1] amounted to 0.0261 µM. Besides, the inhibition in test [2] came out at 1%; in test [3] it was 1%; in test [4], 14%.
The compound `CCOc1ccc(-c2cc(NC(C)=O)nc(-c3ccc(OCC)cc3)n2)cc1` displayed an inhibition constant Ki in test [1] of 0.0402 µM. Also, the inhibition in test [2] was 1%; in test [3] it was 2%; in test [4], 12%.
In the case of `COc1ccc(-c2cc(NC(C)=O)nc(-c3ccc(OC)cc3)n2)cc1`, the inhibition stood at 2% in test [2], 4% in test [3] and 2% in test [4].
